Compound activity deposited in PubChem by Johns Hopkins Ion Channel Center.
KCNK3 inh = human KCNK3 channel inhibition, primary screen; B-score at 10 µM; AID 602410; hit rate 0.84% among 340,000; O14649; CHO-KCNK3 thallium flux, FluxOR fluorescence; active compounds read low;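 active = B-score under library mean minus 4 SD, starting fluorescence ratio at most library mean plus 5 SD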;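 note: more negative B-score means stronger inhibition of thallium flux through KCNK3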
KCNQ1 pot = potentiators or activators of human KCNQ1 potassium channel | P51787 | hit rate 0.35% among 310,000 | AID 2648 | CHO-K1 KCNQ1, thallium flux FluxOR fluorescence; active compounds read high | B-score at 10 µM;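 active = fluorescence ratio B-score, a plate-corrected score, at least three library SD, with initial intensity B-score within 5 SD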
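Assay system: CHO-K1 cells stably expressing KCNQ1. Medium: assay buffer for compound exposure, DMSO matched across wells. Timing: 37 °C overnight plating, 90-min dark dye load, 20-min compound pretreatment. Signal: kinetic FluxOR fluorescence, 10 s baseline plus 110 s post-stimulus.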
KCNK9 block = inhibitors of human KCNK9 two-pore domain potassium channel. Q9NPC2. HEK293 KCNK9, FluxOR thallium flux fluorescence; active compounds read low. B-score at 10 µM. hit rate 1.2% among 310,000. AID 488922;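 active = ratio B-score over 3 SD below the library mean, with starting fluorescence within 5 SD of its mean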;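 note: negative B-score means less thallium flux so channel inhibition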
hERG protect = shields human hERG channel from block by proarrhythmic agents. CHO-hERG, FluxOR thallium flux, dofetilide IC70 present. AID 1511. activation (rescue from dofetilide block), less the hit threshold, % at 10 µM. hit rate 0.51% among 310,000. Q12809;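 active = activation above the mean of controls blocked by dofetilide plus 5 SD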;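 note: thallium influx through hERG after potassium depolarization seen as dye fluorescence rise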
KCNQ1 block = inhibitors of human KCNQ1 potassium channel; P51787; CHO-K1 KCNQ1, FluxOR thallium flux fluorescence; active compounds read high; hit rate 1.3% among 310,000; AID 2642; B-score at 10 µM;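 active = compounds whose thallium flux B-score, printed positive for inhibition, exceeds three library SD while starting fluorescence stays within three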;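 note: channel opened by potassium depolarization with thallium stimulus after 20 min compound exposure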
KCNQ1 block val = confirmation of human KCNQ1 potassium channel inhibitors. shares compounds with KCNQ1 block. KCNQ1 cell line, FluxOR thallium flux fluorescence. inhibition, % at 10 µM. hit rate 93% among 1,600;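 active = primary screen active, with duplicate mean exceeding buffer control mean plus 3 SD of buffer wells, cut at about 28% in these data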
CHO Tl flux = counter-screen for KCNQ1 inhibitors: effect in parental CHO cells; shares compounds with KCNQ1 block; parental CHO-K1, FluxOR thallium flux fluorescence ratio; active compounds read low; zero means no signal rise above baseline; fluorescence ratio (Tl flux) at 10 µM; hit rate 21% among 1,600; AID 588366;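 active = mean of duplicate thallium-flux fluorescence ratios in parental host cells more than 5 SD below the buffer control mean, cut at about 0.38 in these data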;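 note: ratio is peak minus minimum fluorescence divided by baseline fluorescence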
KCNQ1 ephys val = confirmation of human KCNQ1 potassium channel inhibitors by electrophysiology; shares compounds with KCNQ1 block; KCNQ1-CHO cells, automated patch clamp current; calls only at 10 µM; hit rate 20% among 490; AID 624120;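 active = KCNQ1 current drop exceeding 3 SD of negative control wells, seen in both duplicate runs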;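 note: steady state current during a 2 s step from -80 to +40 mV; negative values mean current inhibition and positive values mean potentiation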
KCNQ2 inh = selectivity of KCNQ1 inhibitors: inhibition of rat KCNQ2 channel. shares compounds with KCNQ1 block. KCNQ2 cells, FluxOR thallium flux fluorescence. inhibition, % at 10 µM. hit rate 71% among 1,600. AID 651746;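 active = mean percent inhibition of the KCNQ2 thallium signal more than 5 SD above the buffer-only control wells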;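 note: KCNQ2 expressed in CHO cells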
Target sequence (O88943 whole entry, looked up): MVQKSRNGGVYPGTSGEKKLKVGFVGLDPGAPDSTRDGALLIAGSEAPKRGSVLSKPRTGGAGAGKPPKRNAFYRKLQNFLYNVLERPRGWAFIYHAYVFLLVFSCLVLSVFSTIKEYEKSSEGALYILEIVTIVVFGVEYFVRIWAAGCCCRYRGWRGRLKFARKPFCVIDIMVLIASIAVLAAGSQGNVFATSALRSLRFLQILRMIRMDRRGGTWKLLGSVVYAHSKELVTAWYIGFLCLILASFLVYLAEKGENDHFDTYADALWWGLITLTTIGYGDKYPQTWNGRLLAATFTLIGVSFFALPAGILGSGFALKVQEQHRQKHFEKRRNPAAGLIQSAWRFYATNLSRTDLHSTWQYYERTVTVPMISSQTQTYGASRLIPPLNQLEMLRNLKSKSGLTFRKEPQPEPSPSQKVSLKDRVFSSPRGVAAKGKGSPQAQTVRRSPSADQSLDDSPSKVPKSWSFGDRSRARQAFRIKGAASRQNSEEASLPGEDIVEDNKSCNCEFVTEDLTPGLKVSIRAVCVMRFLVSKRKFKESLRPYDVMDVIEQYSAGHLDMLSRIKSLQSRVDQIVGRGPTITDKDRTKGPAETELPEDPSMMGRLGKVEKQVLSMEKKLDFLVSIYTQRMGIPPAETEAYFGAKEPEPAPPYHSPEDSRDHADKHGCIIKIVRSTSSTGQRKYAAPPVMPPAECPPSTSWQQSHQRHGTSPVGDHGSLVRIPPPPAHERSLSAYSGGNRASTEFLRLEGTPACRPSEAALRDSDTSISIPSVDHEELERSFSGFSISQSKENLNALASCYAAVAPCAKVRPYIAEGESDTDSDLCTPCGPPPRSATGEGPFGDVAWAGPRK
KCNQ1-KCNE1 inh = human KCNQ1/KCNE1 inhibition in KCNQ1 specificity screen; inhibition, % at 10 µM; hit rate 77% among 1,600; shares compounds with KCNQ1 block; KCNQ1/KCNE1 cells, FluxOR thallium flux fluorescence;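 active = mean percent inhibition of duplicate wells above the buffer-only control mean plus 3 SD of those controls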
KCNK9 inh conf = human KCNK9 inhibitor confirmation | AID 492992 | HEK293 KCNK9 cells, FluxOR thallium flux fluorescence | inhibition, % at 10 µM | hit rate 43% among 4,900 | shares compounds with KCNK9 block;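 active = thallium signal inhibited by more than 5 SD of the compound-free buffer control wells, on both duplicate plates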
Kir2-1 spec = selectivity of KCNK9 modulators against mouse Kir2.1 | shares compounds with KCNK9 block | Kir2.1 cells, FluxOR thallium flux fluorescence | inhibition, % at 10 µM | hit rate 4% among 4,900;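 active = thallium signal drop more than 5 SD beyond the mean of the no-compound control wells, seen in both duplicate plates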;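 note: signal is fluorescence rise after thallium addition divided by baseline fluorescence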
HEK293 Tl ctr = non-induced cell nonspecific activity of KCNK9 modulators | shares compounds with KCNK9 block | hit rate 40% among 4,900 | inhibition, % at 10 µM | non-induced KCNK9-HEK293, FluxOR thallium flux;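 active = thallium signal drop beyond 5 SD of the untreated control mean, on both duplicate plates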
Each line names hits and unclear results; the compound was inactive in the other large screens (follow-up assays come after a bar, where shown). Compounds with a hit are over-represented: about 3.1% of the library has one in this group of screens.

O=C(NCCCN1CCOCC1)C1CCN(S(=O)(=O)c2ccccc2)CC1	none
CCN(CC(=O)Nc1ccc(NC(C)=O)cc1)C(=O)c1ccc(NC2CC2)c([N+](=O)[O-])c1	none
O=C(Nc1ccc(Cl)c(Cl)c1)N1CCSC1c1ccco1 (stereo unspecified)	KCNK9 block -11, KCNQ1 block 10 | KCNQ1 block val 111 | CHO Tl flux 0.37 | KCNQ2 inh inactive | KCNQ1-KCNE1 inh 118% | KCNK9 inh conf 53% | Kir2-1 spec inactive | HEK293 Tl ctr inactive
CCOC(=O)c1cc(-c2ccccc2)n(CCC(=O)N2CCN(c3ccc(OC)cc3)CC2)c1C	none
CC(C)NC(=O)c1ccccc1NC(=O)CN(c1ccc2c(c1)OCO2)S(C)(=O)=O	none
CCCCCCCCn1c(N2CCN(c3cccc(Cl)c3)CC2)nc2c1c(=O)[nH]c(=O)n2C	none
CN(C)c1cc(N/N=C/c2ccccc2C(F)(F)F)nc(N(C)C)n1	none | KCNK9 inh conf inactive | Kir2-1 spec inactive | HEK293 Tl ctr inactive
N#CCC(=O)Nc1ccc(C(=O)OCC(=O)Nc2ccccc2Sc2ccccc2)cc1	KCNK9 block -9.1, KCNQ1 block 6 | KCNQ1 block val 99 | CHO Tl flux inactive | KCNQ1 ephys val active | KCNQ2 inh 91% | KCNQ1-KCNE1 inh 153% | KCNK9 inh conf 50% | Kir2-1 spec inactive | HEK293 Tl ctr 34%
CCCc1nc(SCC(=O)N2CCC(Cc3ccccc3)CC2)c2c(=O)n(C)c(=O)n(C)c2n1	KCNQ1 block 6 | KCNQ1 block val 98 | CHO Tl flux inactive | KCNQ2 inh inactive | KCNQ1-KCNE1 inh inactive | KCNK9 inh conf inactive | Kir2-1 spec inactive | HEK293 Tl ctr inactive
Cc1ccc(C(=O)OCc2ccc3c(c2)OCO3)cc1S(=O)(=O)N1CCCCC1	KCNK9 block -13, KCNQ1 block 7 | KCNQ1 block val 74 | CHO Tl flux inactive | KCNQ2 inh 85% | KCNQ1-KCNE1 inh 78% | KCNK9 inh conf 41% | Kir2-1 spec inactive | HEK293 Tl ctr 36%
COc1cc(OC)cc(C(=O)NC(=S)NCCc2ccccc2)c1	none
O=[N+]([O-])c1ccc(Sc2cccc[n+]2[O-])c2nonc12	KCNK3 inh -14, KCNK9 block -16, KCNQ1 block 18 | KCNQ1 block val 140 | CHO Tl flux 0.26 | KCNQ2 inh inactive | KCNQ1-KCNE1 inh active | KCNK9 inh conf 74% | Kir2-1 spec 66% | HEK293 Tl ctr 78%
COc1ccc(-c2[nH]c(-c3cc(OC)c4c(c3)OCO4)nc2-c2ccccc2)cc1	KCNK9 block -9, KCNQ1 block 9 | KCNQ1 block val 152 | CHO Tl flux 0.34 | KCNQ2 inh 131% | KCNQ1-KCNE1 inh 186% | KCNK9 inh conf 38% | Kir2-1 spec inactive | HEK293 Tl ctr 32%
CCOc1ccccc1NC(=O)C(NCC1CCCCC1)c1ccccc1 (stereo unspecified)	KCNK9 block -8.9, KCNQ1 block 10 | KCNQ1 block val 131 | CHO Tl flux inactive | KCNQ1 ephys val inactive | KCNQ2 inh 125% | KCNQ1-KCNE1 inh 156% | KCNK9 inh conf 46% | Kir2-1 spec inactive | HEK293 Tl ctr 40%
CCCCn1c(/N=C/c2ccc(N(C)C)cc2)nc2ccccc21	KCNK3 inh -11, KCNK9 block -12, KCNQ1 block 11 | KCNQ1 block val 170 | CHO Tl flux 0.3 | KCNQ2 inh 135% | KCNQ1-KCNE1 inh 94% | KCNK9 inh conf 30% | Kir2-1 spec inactive | HEK293 Tl ctr 55%
CCN1C(=O)c2cccc3c(S(=O)(=O)NCC4CCCO4)ccc1c23 (stereo unspecified)	none
COC(=O)C(Cc1c[nH]c2ccccc12)NC(=O)C(=O)c1c[nH]c2ccccc12 (stereo unspecified)	KCNK9 block -12, KCNQ1 block 7 | KCNQ1 block val 68 | CHO Tl flux inactive | KCNQ2 inh 84% | KCNQ1-KCNE1 inh 108% | KCNK9 inh conf inactive | Kir2-1 spec inactive | HEK293 Tl ctr inactive
Cc1cccc2c1cnn2C(=O)CCC(=O)N1CC(C)CC(C)C1 (stereo unspecified)	KCNQ1 block 11 | KCNQ1 block val 25 | CHO Tl flux inactive | KCNQ2 inh 72% | KCNQ1-KCNE1 inh inactive | KCNK9 inh conf inactive | Kir2-1 spec inactive | HEK293 Tl ctr inactive
O=S(=O)(c1ccc(Br)cc1)n1c(Cc2ccccc2)nc2ccccc21	none
O=C(CSc1nc(-c2ccc(Cl)cc2)[nH]c(=O)n1)Nc1cccc(Cl)c1	KCNQ1 block 7 | KCNQ1 block val 116 | CHO Tl flux inactive | KCNQ1 ephys val inactive | KCNQ2 inh inactive | KCNQ1-KCNE1 inh inactive | KCNK9 inh conf inactive | Kir2-1 spec inactive | HEK293 Tl ctr inactive
O=C(O)c1ccc(CSc2nc(-c3ccccc3)cc(C(F)(F)F)n2)cc1	none | KCNK9 inh conf inactive | Kir2-1 spec inactive | HEK293 Tl ctr inactive
O=C(c1ccc(Cl)c(Cl)c1)N(Cc1ccco1)c1ccc(O)cc1	KCNK9 block -11, KCNQ1 block 7 | KCNQ1 block val 84 | CHO Tl flux inactive | KCNQ2 inh 106% | KCNQ1-KCNE1 inh 118% | KCNK9 inh conf 40% | Kir2-1 spec 32% | HEK293 Tl ctr 42%
COc1ccccc1/C=C/CN1CCN(c2ccccc2)CC1	none | KCNK9 inh conf inactive | Kir2-1 spec inactive | HEK293 Tl ctr inactive
O=C(N/N=C/c1cccs1)c1cc(-c2ccc3ccccc3c2)n[nH]1	none
CC(C)CC(C(=O)Nc1oc(-c2ccco2)c(-c2ccco2)c1C#N)N1C(=O)c2ccccc2C1=O (stereo unspecified)	KCNK3 inh -11, KCNK9 block -11, KCNQ1 block 9 | KCNQ1 block val 112 | CHO Tl flux inactive | KCNQ1 ephys val inactive | KCNQ2 inh 88% | KCNQ1-KCNE1 inh 65% | KCNK9 inh conf 72% | Kir2-1 spec inactive | HEK293 Tl ctr 26%
